pIC50: −log10 of the molar value.
What was measured:
HL-60 [1] = experiment: Cytotoxicity against human HL60 cells assessed as growth inhibition by MTT assay; type: functional, cell-based
Method in brief: (§1)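 Growth inhibition of EC9706, HL60, MCF-7 or SMMC7721 human cancer cells measured by MTT assay, with the IC50 reported as the potency value.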

A549 [2] = experiment: Cytotoxicity against human A549 cells assessed as growth inhibition by SRB assay; type: functional, cell-based
Method in brief: (§2)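 A549 growth inhibition measured by sulforhodamine B (SRB) staining, with the IC50 reported as the potency value.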

SMMC-7721 = experiment: Cytotoxicity against human SMMC7721 cells assessed as growth inhibition by MTT assay; type: functional, cell-based; method in brief: as §1
MCF7 = experiment: Cytotoxicity against human MCF7 cells assessed as growth inhibition by MTT assay; type: functional, cell-based; method in brief: as §1
[3] = Cytotoxicity against human EC9706 cells assessed as growth inhibition by MTT assay; type: functional, cell-based; method in brief: as §1
HL-60 [4] = experiment: Ratio of doxorubicin IC50 to compound IC50 for human HL60 cells; type: functional
HL-60 [5] = experiment: Cytotoxicity against human HL60 cells assessed as growth inhibition; type: functional, cell-based; method in brief: as §1
A549 [6] = experiment: Cytotoxicity against human A549 cells assessed as growth inhibition; type: functional, cell-based; method in brief: as §2

SMILES: CO/C=C(/C(=O)OC)c1ccccc1COc1cc(C(F)(F)F)nc(Nc2ccc(Cl)cc2)n1
- pIC50 (HL-60 [1]): 4.72
- pIC50 (A549 [2]): 5.89

SMILES: CO/C=C(/C(=O)OC)c1ccccc1COc1cc(C(F)(F)F)nc(Nc2ccc(Cl)cc2F)n1
- pIC50 (HL-60 [1]): 5.57
- pIC50 (A549 [2]): 5.89

SMILES: CO/C=C(/C(=O)OC)c1ccccc1COc1cc(C(F)(F)F)nc(Nc2ccc(F)cc2F)n1
- pIC50 (HL-60 [1]): 5.32
- pIC50 (A549 [2]): 6.00

SMILES: CO/C=C(/C(=O)OC)c1ccccc1COc1cc(C(F)(F)F)nc(Nc2c(F)cccc2F)n1
- pIC50 (HL-60 [1]): 4.92
- pIC50 (A549 [2]): 4.38

SMILES: CO/C=C(/C(=O)OC)c1ccccc1COc1cc(C(F)(F)F)nc(Nc2ccc(F)c(F)c2F)n1
- pIC50 (HL-60 [1]): 4.87
- pIC50 (A549 [2]): 6.00

SMILES: CNc1nc(OCc2ccccc2/C(=C\OC)C(=O)OC)cc(C(F)(F)F)n1
- pIC50 (HL-60 [1]): 4.12
- pIC50 (A549 [2]): 4.03

SMILES: CCNc1nc(OCc2ccccc2/C(=C\OC)C(=O)OC)cc(C(F)(F)F)n1
- pIC50 (HL-60 [1]): 6.52
- pIC50 (A549 [2]): 5.49

SMILES: CO/C=C(/C(=O)OC)c1ccccc1COc1cc(C(F)(F)F)nc(N(C)C)n1
- pIC50 (HL-60 [1]): 4.95
- pIC50 (A549 [2]): 5.22

SMILES: CCN(CC)c1nc(OCc2ccccc2/C(=C\OC)C(=O)OC)cc(C(F)(F)F)n1
- pIC50 (HL-60 [1]): 4.82
- pIC50 (A549 [2]): 4.75

SMILES: CO/C=C(/C(=O)OC)c1ccccc1COc1cc(C(F)(F)F)nc(NC(C)C)n1
- pIC50 (HL-60 [1]): 5.47
- pIC50 (A549 [2]): 5.01

SMILES: CO/C=C(/C(=O)OC)c1ccccc1COc1cc(C(F)(F)F)nc(NC2CC2)n1
- pIC50 (HL-60 [1]): 5.19
- pIC50 (A549 [2]): 5.00

SMILES: CO/C=C(/C(=O)OC)c1ccccc1COc1cc(C(F)(F)F)nc(N2CCCCC2)n1
- pIC50 (HL-60 [1]): 4.29
- pIC50 (A549 [2]): 5.31

SMILES: CO/C=C(/C(=O)OC)c1ccccc1COc1nc(Nc2ccccc2)nc(C(F)(F)F)c1C
- pIC50 (HL-60 [1]): 6.15
- pIC50 (A549 [2]): 5.13

SMILES: CO/C=C(/C(=O)OC)c1ccccc1COc1nc(Nc2ccc(Cl)cc2)nc(C(F)(F)F)c1C
- pIC50 (HL-60 [1]): 6.15
- pIC50 (A549 [2]): 5.26

SMILES: CO/C=C(/C(=O)OC)c1ccccc1COc1nc(Nc2ccc(Cl)cc2Cl)nc(C(F)(F)F)c1C
- pIC50 (SMMC-7721): 5.34
- pIC50 (MCF7): 4.85
- pIC50 (HL-60 [1]): 5.54
- pIC50 [3]: 6.36
- pIC50 (A549 [2]): 6.40

SMILES: CO/C=C(/C(=O)OC)c1ccccc1COc1nc(Nc2ccc(F)cc2F)nc(C(F)(F)F)c1C
- Ratio IC50 (HL-60 [4]): 24
- pIC50 (HL-60 [1]): 8.47
- pIC50 (A549 [2]): 5.51

SMILES: CO/C=C(/C(=O)OC)c1ccccc1COc1nc(Nc2ccc(F)c(F)c2F)nc(C(F)(F)F)c1C
- pIC50 (HL-60 [1]): 6.10
- pIC50 (A549 [2]): 5.30

SMILES: CO/C=C(/C(=O)OC)c1ccccc1COc1cc(C(F)(F)F)nc(OC(C)C)n1
- pIC50 (HL-60 [1]): 5.16
- pIC50 (A549 [2]): 5.01

SMILES: CO/C=C(/C(=O)OC)c1ccccc1COc1cc(C(F)(F)F)nc(Nc2ccccc2)n1
- pIC50 (HL-60 [5]): 5.48
- pIC50 (A549 [6]): 5.52
- pIC50 (HL-60 [1]): 5.48
- pIC50 (A549 [2]): 5.52

SMILES: COc1cccc2c1C(=O)c1c(O)c3c(c(O)c1C2=O)C[C@@](O)(C(=O)CO)C[C@@H]3O[C@H]1C[C@H](N)[C@H](O)[C@H](C)O1 [DOXORUBICIN]
- pIC50 (HL-60 [1]): 7.09
- pIC50 (A549 [2]): 6.30

SMILES: CO/C=C(/C(=O)OC)c1ccccc1COc1cc(C(F)(F)F)nc(Nc2ccc(Cl)cc2Cl)n1 [SYP-11277]
- pIC50 (HL-60 [1]): < 4.00
- pIC50 (A549 [2]): < 4.00
